{
  "source": "paper PMC4029328",
  "about": "(Biomedical chromatography : BMC, 2013)",
  "key": {"[1]": {"system": "mice", "details": "ref Matsumoto et al., 2005, cited from earlier work"}, "[2]": {"test": "Intravenous pharmacokinetic study in rats", "assay_type": "in vivo", "details": "4 mg/kg IV bolus, male Sprague Dawley rats, n=6, mean ± SD", "in_short": "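Male rats 240-250 g, housed 48 h, fasted 12 h predose and 4 h postdose, water free. Dosed via jugular vein cannula, 30 s bolus in 10% PEG 400 in water, prepared same day. Chloroform liquid-liquid extraction with tryptoline internal standard. Noncompartmental analysis.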"}, "[3]": {"system": "μ-opioid receptors", "details": "ref Matsumoto et al., 2004, 2006; cited from earlier work"}, "[4]": {"test": "Stability of 7-OHMG in rat plasma QC samples", "assay_type": "in vitro ADME", "details": "for Concentration measured: n=6"}, "[5]": {"system": "opioid receptors", "details": "in vitro assays; ref Horie et al., 2005; cited from earlier work"}, "[6]": {"details": "at equi-antinociceptive doses; ref Matsumoto et al., 2006; cited from earlier work"}, "[7]": {"system": "opioid receptors", "details": "pharmacological experiments; ref Watanabe et al., 1997; cited from earlier work"}, "[8]": {"details": "rat plasma, long term 30 days at -20 °C, spiked 20 ng/mL"}, "[9]": {"details": "rat plasma, long term 30 days at -20 °C, spiked 600 ng/mL"}, "[10]": {"details": "rat plasma, long term 30 days at -20 °C, spiked 3200 ng/mL"}, "[11]": {"details": "rat plasma, short term 12 hr at 25 °C, spiked 20 ng/mL"}, "[12]": {"details": "rat plasma, short term 12 hr at 25 °C, spiked 600 ng/mL"}, "[13]": {"details": "rat plasma, short term 12 hr at 25 °C, spiked 3200 ng/mL"}, "[14]": {"details": "rat plasma, three freeze thaw cycles, spiked 20 ng/mL"}, "[15]": {"details": "rat plasma, three freeze thaw cycles, spiked 600 ng/mL"}, "[16]": {"details": "rat plasma, three freeze thaw cycles, spiked 3200 ng/mL"}, "[17]": {"details": "reconstituted plasma extract, auto sampler 12 hr at 25 °C, spiked 20 ng/mL"}, "[18]": {"details": "reconstituted plasma extract, auto sampler 12 hr at 25 °C, spiked 600 ng/mL"}},
  "note": "Like-named read-outs stand apart in the source and are kept apart here.",
  "data": [
    {"molecule": "CC[C@@H]1CN2CC[C@@]3(O)C(=Nc4cccc(OC)c43)[C@@H]2C[C@@H]1/C(=C\\OC)C(=O)OC", "note": "[7-OHMG, 7-hydroxymitragynine]", "values": [
      {"measurement": "Place preference", "setting": "[1]; 1 mg/kg dose", "result": "slight place preference"},
      {"measurement": "Place preference", "setting": "[1]; 2 mg/kg dose", "result": "strong place preference"},
      {"measurement": "AUC0→∞", "setting": "[2]", "result": "98.3 ± 32.1", "unit": "µg·min/mL"},
      {"measurement": "CL", "setting": "[2]", "result": "2.65 ± 0.888", "unit": "L/h/kg"},
      {"measurement": "Cmax", "setting": "[2]", "result": "3.0 ± 0.3", "unit": "µg/mL"},
      {"measurement": "MRT", "setting": "[2]", "result": "70.9 ± 10.0", "unit": "min"},
      {"measurement": "T1/2", "setting": "[2]", "result": "22.9 ± 3.6", "unit": "min"},
      {"measurement": "Vd", "setting": "[2]", "result": "1.5958 ± 0.5863", "unit": "L/kg"},
      {"measurement": "Affinity for μ- versus δ- and κ-opioid receptors", "setting": "[3]", "result": "higher affinity for μ-opioid receptors relative to the δ- and κ- receptors"},
      {"measurement": "Short-term stability in plasma", "setting": "[4]; 12 h at room temperature", "result": "stable"},
      {"measurement": "Auto-sampler stability of reconstituted samples", "setting": "[4]; 12 h in auto-sampler at 25 °C", "result": "stable"},
      {"measurement": "Long-term stability in plasma", "setting": "[4]; 30 days at -20 °C", "result": "stable"},
      {"measurement": "Accuracy (measured vs spiked concentration)", "setting": "[4]; [8]", "result": 98, "unit": "%"},
      {"measurement": "Concentration measured", "setting": "[4]; [8]", "result": "0.0196 ± 0.0008", "unit": "µg/mL"},
      {"measurement": "Accuracy (measured vs spiked concentration)", "setting": "[4]; [9]", "result": 101.7, "unit": "%"},
      {"measurement": "Concentration measured", "setting": "[4]; [9]", "result": "0.6104 ± 0.0288", "unit": "µg/mL"},
      {"measurement": "Accuracy (measured vs spiked concentration)", "setting": "[4]; [10]", "result": 95.6, "unit": "%"},
      {"measurement": "Concentration measured", "setting": "[4]; [10]", "result": "3.0582 ± 0.3204", "unit": "µg/mL"},
      {"measurement": "Accuracy (measured vs spiked concentration)", "setting": "[4]; [11]", "result": 101.5, "unit": "%"},
      {"measurement": "Concentration measured", "setting": "[4]; [11]", "result": "0.0203 ± 0.0013", "unit": "µg/mL"},
      {"measurement": "Accuracy (measured vs spiked concentration)", "setting": "[4]; [12]", "result": 108.8, "unit": "%"},
      {"measurement": "Concentration measured", "setting": "[4]; [12]", "result": "0.6527 ± 0.0178", "unit": "µg/mL"},
      {"measurement": "Accuracy (measured vs spiked concentration)", "setting": "[4]; [13]", "result": 102.8, "unit": "%"},
      {"measurement": "Concentration measured", "setting": "[4]; [13]", "result": "3.2894 ± 0.1972", "unit": "µg/mL"},
      {"measurement": "Accuracy (measured vs spiked concentration)", "setting": "[4]; [14]", "result": 102, "unit": "%"},
      {"measurement": "Concentration measured", "setting": "[4]; [14]", "result": "0.0204 ± 0.0003", "unit": "µg/mL"},
      {"measurement": "Accuracy (measured vs spiked concentration)", "setting": "[4]; [15]", "result": 105.2, "unit": "%"},
      {"measurement": "Concentration measured", "setting": "[4]; [15]", "result": "0.6313 ± 0.0402", "unit": "µg/mL"},
      {"measurement": "Accuracy (measured vs spiked concentration)", "setting": "[4]; [16]", "result": 103.5, "unit": "%"},
      {"measurement": "Concentration measured", "setting": "[4]; [16]", "result": "3.3125 ± 0.1635", "unit": "µg/mL"},
      {"measurement": "Accuracy (measured vs spiked concentration)", "setting": "[4]; [17]", "result": 95.5, "unit": "%"},
      {"measurement": "Concentration measured", "setting": "[4]; [17]", "result": "0.0191 ± 0.0007", "unit": "µg/mL"},
      {"measurement": "Accuracy (measured vs spiked concentration)", "setting": "[4]; [18]", "result": 94.7, "unit": "%"},
      {"measurement": "Concentration measured", "setting": "[4]; [18]", "result": "0.5683 ± 0.0439", "unit": "µg/mL"},
      {"measurement": "Accuracy (measured vs spiked concentration)", "setting": "[4]; reconstituted plasma extract, auto sampler 12 hr at 25 °C, spiked 3200 ng/mL", "result": 99.8, "unit": "%"},
      {"measurement": "Freeze-thaw stability in plasma", "setting": "[4]; three freeze-thaw cycles, stored at -20 °C and thawed to room temperature", "result": "stable"},
      {"measurement": "Opioid agonistic effect among constituents of Mitragyna speciosa", "setting": "[5]", "result": "most potent effect"},
      {"measurement": "Times less constipating than morphine", "setting": "[6]", "result": "4.9-6.4 times"}
    ]},
    {"molecule": "mitragynine", "values": [
      {"measurement": "Effect on opioid receptors", "setting": "[7]", "result": "agonistic effects on opioid receptors"}
    ]}
  ]
}
